How the values were obtained:
[1] = biological target: T1, WT human SLACK (Homo sapiens, UniProt Q5JUK3); assay: Tl+ flux assay in HEK-293 cells stably expressing WT human SLACK; assay type: cell-based; settings: for IC50 / EC50: CRC; for Mode: Tl+ flux, HEK-293 cells expressing WT SLACK
T1 sequence (Q5JUK3 1-1235 isoform Q5JUK3-3): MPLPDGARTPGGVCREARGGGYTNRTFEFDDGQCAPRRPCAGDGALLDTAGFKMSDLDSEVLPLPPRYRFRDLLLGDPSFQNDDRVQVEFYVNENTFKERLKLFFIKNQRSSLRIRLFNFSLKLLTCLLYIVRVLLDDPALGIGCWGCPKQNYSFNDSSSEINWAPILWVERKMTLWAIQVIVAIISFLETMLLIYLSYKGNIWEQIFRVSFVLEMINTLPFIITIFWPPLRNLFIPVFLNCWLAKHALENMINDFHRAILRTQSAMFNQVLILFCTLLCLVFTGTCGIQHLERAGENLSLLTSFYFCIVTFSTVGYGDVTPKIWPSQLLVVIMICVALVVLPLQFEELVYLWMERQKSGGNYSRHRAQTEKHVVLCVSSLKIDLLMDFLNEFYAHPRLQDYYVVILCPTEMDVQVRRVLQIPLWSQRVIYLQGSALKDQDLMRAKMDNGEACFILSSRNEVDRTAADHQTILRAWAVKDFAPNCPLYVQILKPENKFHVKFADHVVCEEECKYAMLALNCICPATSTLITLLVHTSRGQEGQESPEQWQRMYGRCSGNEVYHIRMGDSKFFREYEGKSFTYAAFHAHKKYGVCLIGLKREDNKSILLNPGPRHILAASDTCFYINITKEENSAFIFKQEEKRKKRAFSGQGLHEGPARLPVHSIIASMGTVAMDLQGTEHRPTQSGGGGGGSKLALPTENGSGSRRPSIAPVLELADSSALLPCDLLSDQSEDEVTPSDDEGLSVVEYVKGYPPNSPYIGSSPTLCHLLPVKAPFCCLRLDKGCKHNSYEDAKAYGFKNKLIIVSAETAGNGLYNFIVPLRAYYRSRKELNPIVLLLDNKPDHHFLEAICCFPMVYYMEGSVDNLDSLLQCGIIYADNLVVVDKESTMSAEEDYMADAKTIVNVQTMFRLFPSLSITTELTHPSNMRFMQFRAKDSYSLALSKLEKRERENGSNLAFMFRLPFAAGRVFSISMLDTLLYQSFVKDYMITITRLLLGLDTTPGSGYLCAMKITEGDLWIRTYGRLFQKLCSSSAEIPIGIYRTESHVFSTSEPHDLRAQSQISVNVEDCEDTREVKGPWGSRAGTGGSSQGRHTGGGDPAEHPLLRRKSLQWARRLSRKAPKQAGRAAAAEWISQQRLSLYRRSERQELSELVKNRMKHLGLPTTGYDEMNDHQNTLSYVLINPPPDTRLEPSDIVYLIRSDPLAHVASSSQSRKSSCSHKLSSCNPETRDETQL
Outline: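 Stably transfected HEK-293 cells expressing wild-type human SLACK; thallium flux read-out. IC50 or EC50 taken from concentration-response curves, and each compound classed as inhibitor, activator or not active. Efficacy is the response amplitude at 30 μM test compound, as a percentage of the maximum response to a reference SLACK inhibitor (for inhibitors) or loxapine (for activators).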

[2] = biological target: Maxi-K (Slo1 α1/β3) (Homo sapiens, UniProt Q12791); assay: Tl+ flux assay in HEK-293 cells expressing Maxi-K; assay type: cell-based; settings: CRC
Maxi-K (Slo1 α1/β3), sequence (Q12791 whole entry, species assumed): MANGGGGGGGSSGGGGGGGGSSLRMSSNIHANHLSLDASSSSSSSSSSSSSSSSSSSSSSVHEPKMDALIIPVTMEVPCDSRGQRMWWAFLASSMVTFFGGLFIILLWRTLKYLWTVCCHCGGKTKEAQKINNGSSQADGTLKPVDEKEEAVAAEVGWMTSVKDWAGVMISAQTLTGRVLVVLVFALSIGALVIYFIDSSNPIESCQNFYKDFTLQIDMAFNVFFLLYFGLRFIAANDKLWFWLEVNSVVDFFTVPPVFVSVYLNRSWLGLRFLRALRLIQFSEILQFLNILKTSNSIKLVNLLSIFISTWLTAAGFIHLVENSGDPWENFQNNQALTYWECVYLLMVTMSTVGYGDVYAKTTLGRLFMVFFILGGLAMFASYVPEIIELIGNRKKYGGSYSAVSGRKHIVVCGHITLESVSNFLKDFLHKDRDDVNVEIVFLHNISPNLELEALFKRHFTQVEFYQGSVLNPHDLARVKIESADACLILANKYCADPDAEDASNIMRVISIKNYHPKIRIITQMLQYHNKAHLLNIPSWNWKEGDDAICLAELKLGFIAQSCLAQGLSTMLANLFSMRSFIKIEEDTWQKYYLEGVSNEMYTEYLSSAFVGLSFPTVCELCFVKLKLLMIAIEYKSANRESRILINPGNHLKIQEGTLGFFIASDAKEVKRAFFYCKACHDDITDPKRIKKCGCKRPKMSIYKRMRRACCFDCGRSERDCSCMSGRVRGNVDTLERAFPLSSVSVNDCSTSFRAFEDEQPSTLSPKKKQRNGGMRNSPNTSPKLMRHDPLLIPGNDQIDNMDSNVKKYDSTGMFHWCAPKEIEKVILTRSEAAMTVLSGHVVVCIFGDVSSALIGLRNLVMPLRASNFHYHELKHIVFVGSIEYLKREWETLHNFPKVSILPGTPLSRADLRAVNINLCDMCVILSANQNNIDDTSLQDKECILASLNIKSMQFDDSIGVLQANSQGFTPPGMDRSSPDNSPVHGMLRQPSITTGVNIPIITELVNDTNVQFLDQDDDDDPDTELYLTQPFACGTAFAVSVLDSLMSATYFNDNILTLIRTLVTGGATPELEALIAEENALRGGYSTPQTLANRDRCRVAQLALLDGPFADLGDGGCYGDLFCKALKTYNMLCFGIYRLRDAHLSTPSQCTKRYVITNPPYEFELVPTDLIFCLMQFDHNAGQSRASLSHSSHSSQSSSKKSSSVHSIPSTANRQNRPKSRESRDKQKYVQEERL
Maxi-K (Slo1 α1/β3), sequence (Q9NPA1 whole entry partner, species assumed): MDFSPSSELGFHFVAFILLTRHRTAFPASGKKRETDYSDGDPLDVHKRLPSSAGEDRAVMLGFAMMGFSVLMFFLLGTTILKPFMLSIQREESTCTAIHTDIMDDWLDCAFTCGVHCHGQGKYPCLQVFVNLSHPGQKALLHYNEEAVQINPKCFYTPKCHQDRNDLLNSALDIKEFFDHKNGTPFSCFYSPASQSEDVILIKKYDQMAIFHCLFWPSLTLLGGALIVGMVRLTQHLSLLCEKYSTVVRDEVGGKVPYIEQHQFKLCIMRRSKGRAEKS

[3] = IC50 for compounds of mode Inh (also cells printed Inactive)

IC50 / EC50 [1, 3]	IC50 / EC50 ([1]; EC50 for compounds of mode Act)	Structure (SMILES)	also measured
3.7 µM		CC(C)Oc1ccccc1S(=O)(=O)N1CC(c2nc(-c3ccsc3)no2)C1 [Compound 27, 5-(1-((2-Isopropoxyphenyl)sulfonyl)azetidin-3-yl)-3-(thiophen-3-yl)-1,2,4-oxadiazole]	Maxi-K (Slo1 α1/β3) IC50 [2]: inactive
3.2 µM		CCOc1ccccc1S(=O)(=O)N1CC(c2nc(-c3ccc(F)cc3)no2)C1 [Compound 43, 5-(1-((2-Ethoxyphenyl)sulfonyl)azetidin-3-yl)-3-(4-fluorophenyl)-1,2,4-oxadiazole]	Maxi-K (Slo1 α1/β3) IC50 [2]: inactive
>10 µM		CCOc1ccccc1S(=O)(=O)N1CC(c2nc(-c3ccco3)no2)C1 [Compound 63, 5-(1-((2-Ethoxyphenyl)sulfonyl)azetidin-3-yl)-3-(furan-2-yl)-1,2,4-oxadiazole]	
Inactive		CCOc1ccccc1S(=O)(=O)N1CC(c2nc(-c3ccccn3)no2)C1 [Compound 64, 5-(1-((2-Ethoxyphenyl)sulfonyl)azetidin-3-yl)-3-(pyridin-2-yl)-1,2,4-oxadiazole]	Mode [1]: Inactive
Inactive		CCOc1ccccc1S(=O)(=O)N1CC(c2nc(-c3cccnc3)no2)C1 [Compound 65, 5-(1-((2-Ethoxyphenyl)sulfonyl)azetidin-3-yl)-3-(pyridin-3-yl)-1,2,4-oxadiazole]	Mode [1]: Inactive
Inactive		CCOc1ccccc1S(=O)(=O)N1CC(c2nc(-c3ccncc3)no2)C1 [Compound 66, 5-(1-((2-Ethoxyphenyl)sulfonyl)azetidin-3-yl)-3-(pyridin-4-yl)-1,2,4-oxadiazole]	Mode [1]: Inactive
Inactive		CCOc1ccccc1S(=O)(=O)N1CC(c2nc(-c3ccc(F)cn3)no2)C1 [Compound 67, 5-(1-((2-Ethoxyphenyl)sulfonyl)azetidin-3-yl)-3-(5-fluoropyridin-2-yl)-1,2,4-oxadiazole]	Mode [1]: Inactive
Inactive		CCOc1ccccc1S(=O)(=O)N1CC(c2nc(-c3ncccn3)no2)C1 [Compound 68, 5-(1-((2-Ethoxyphenyl)sulfonyl)azetidin-3-yl)-3-(pyrimidin-2-yl)-1,2,4-oxadiazole]	Mode [1]: Inactive
	4.0 µM	CCOc1ccccc1S(=O)(=O)N1CC(C)(c2nc(-c3ccc(F)cc3)no2)C1 [Compound 69]	
9.2 µM		CCOc1ccccc1S(=O)(=O)N1CC(F)(c2nc(-c3ccc(F)cc3)no2)C1 [Compound 70]	
>10 µM		CCOc1ccccc1S(=O)(=O)C1CN(c2nc(-c3ccc(F)cc3)no2)C1 [Compound 71]	
Inactive		CCOc1ccccc1S(=O)(=O)[C@H]1C[C@@H](c2nc(-c3ccc(F)cc3)no2)C1 [Compound 73a]	Mode [1]: Inactive
>10 µM		CCOc1ccccc1S(=O)(=O)[C@H]1C[C@H](c2nc(-c3ccc(F)cc3)no2)C1 [Compound 73b]	
>10 µM		CCOc1ccccc1S(=O)(=O)N1CC[C@@H](c2nc(-c3ccc(F)cc3)no2)C1 [Compound 74]	
>10 µM		CCOc1ccccc1S(=O)(=O)N1CC[C@H](c2nc(-c3ccc(F)cc3)no2)C1 [Compound 75]	
4.9 µM		CCOc1ccccc1S(=O)(=O)N1CCC(c2nc(-c3ccc(F)cc3)no2)CC1 [Compound 76]	Maxi-K (Slo1 α1/β3) IC50 [2]: inactive
Inactive		CCOc1ccccc1S(=O)(=O)c1ccc(-c2nc(-c3ccc(F)cc3)no2)cc1 [Compound 77]	Mode [1]: Inactive
	>10 µM	CCOc1ccccc1S(=O)(=O)N1CC(c2nnc(-c3ccc(F)cc3)o2)C1 [Compound 81]	
	>10 µM	CCOc1ccccc1S(=O)(=O)N1CC(c2nnc(-c3ccc(F)cc3)[nH]2)C1 [Compound 86]	
Inactive		CCOc1ccccc1S(=O)(=O)N1CC(c2cc(-c3ccc(F)cc3)no2)C1 [Compound 92]	Mode [1]: Inactive
	>10 µM	CCOc1ccccc1S(=O)(=O)N1CC(c2cn(-c3ccc(F)cc3)nn2)C1 [Compound 95]	

IC50 / EC50 [1, 3]	IC50 / EC50 ([1]; EC50 for compounds of mode Act)	Structure (SMILES)	also measured
	10 µM	CCOc1ccccc1S(=O)(=O)N1CC(c2ncc(-c3ccc(F)cc3)o2)C1 [Compound 97]	
	4.1 µM	CCOc1ccccc1S(=O)(=O)N1CC(c2nc(-c3ccc(F)cc3)c[nH]2)C1 [Compound 99]	
>10 µM		CCOc1ccccc1S(=O)(=O)N1CC(c2nc(-c3ccc(F)cc3)cn2C)C1 [Compound 100]	
>10 µM		CCOc1ccccc1S(=O)(=O)N1CC(c2noc(-c3ccc(F)cc3)n2)C1 [Compound 101]	
Inactive		CCOc1ccccc1S(=O)(=O)N1CC(c2cc(-c3ccc(F)cc3)on2)C1 [Compound 102]	Mode [1]: Inactive
	>10 µM	CCOc1ccccc1S(=O)(=O)N1CC(c2cc(-c3ccc(F)cc3)n[nH]2)C1 [Compound 103]	
9.3 µM		O=S(=O)(c1ccccc1OCC1CCC1)N1CC(c2nc(-c3ccc(F)cc3)no2)C1 [Compound 110, 5-(1-((2-(Cyclobutylmethoxy)phenyl)sulfonyl)azetidin-3-yl)-3-(4-fluorophenyl)-1,2,4-oxadiazole]	
>10 µM		CCOc1ncccc1S(=O)(=O)N1CC(c2nc(-c3ccc(F)cc3)no2)C1 [Compound 111]	
6.0 µM		O=S(=O)(c1ccccc1OCC1CC1)N1CC(c2nc(-c3ccc(F)cc3)no2)C1 [Compound 114, 5-(1-((2-(Cyclopropylmethoxy)phenyl)sulfonyl)azetidin-3-yl)-3-(4-fluorophenyl)-1,2,4-oxadiazole]	
	2.5 µM	O=S(=O)(c1ccccc1OC1COC1)N1CC(c2nc(-c3ccc(F)cc3)no2)C1 [Compound 115, 3-(4-Fluorophenyl)-5-(1-((2-(oxetan-3-yloxy)phenyl)sulfonyl)azetidin-3-yl)-1,2,4-oxadiazole]	
5.8 µM		O=S(=O)(c1ccccc1OC1CCCC1)N1CC(c2nc(-c3ccc(F)cc3)no2)C1 [Compound 116, 5-(1-((2-(cyclopentyloxy)phenyl)sulfonyl)azetidin-3-yl)-3-(4-fluorophenyl)-1,2,4-oxadiazole]	
8.9 µM		O=S(=O)(c1ccccc1N1CCCC1)N1CC(c2nc(-c3ccc(F)cc3)no2)C1 [Compound 117, 3-(4-Fluorophenyl)-5-(1-((2-(pyrrolidin-1-yl)phenyl)sulfonyl)azetidin-3-yl)-1,2,4-oxadiazole]	
>10 µM		O=S(=O)(c1ccccc1N1CCCCC1)N1CC(c2nc(-c3ccc(F)cc3)no2)C1 [Compound 118, 3-(4-Fluorophenyl)-5-(1-((2-(piperidin-1-yl)phenyl)sulfonyl)azetidin-3-yl)-1,2,4-oxadiazole]	
	2.3 µM	O=S(=O)(c1cccc2ccoc12)N1CC(c2nc(-c3ccc(F)cc3)no2)C1 [Compound 120, 5-(1-(Benzofuran-7-ylsulfonyl)azetidin-3-yl)-3-(4-fluorophenyl)-1,2,4-oxadiazole]	
	>10 µM	O=S(=O)(c1cccn2ccnc12)N1CC(c2nc(-c3ccc(F)cc3)no2)C1 [Compound 125]	
	>10 µM	Cc1cn2cccc(S(=O)(=O)N3CC(c4nc(-c5ccc(F)cc5)no4)C3)c2n1 [Compound 126]	
	>10 µM	O=S(=O)(c1cccn2ncnc12)N1CC(c2nc(-c3ccc(F)cc3)no2)C1 [Compound 129]	
	>10 µM	Cc1nc2c(S(=O)(=O)N3CC(c4nc(-c5ccc(F)cc5)no4)C3)cccn2n1 [Compound 130]	
	>10 µM	O=S(=O)(c1cccn2cnnc12)N1CC(c2nc(-c3ccc(F)cc3)no2)C1 [Compound 132]	
Inactive		Cc1nnc2c(S(=O)(=O)N3CC(c4nc(-c5ccc(F)cc5)no4)C3)cccn12 [Compound 133]	Mode [1]: Inactive
